The text below walks through data of ChEMBL document CHEMBL1134793, “Investigation of the selectivity of oxymorphone- and naltrexone-derived ligands via site-directed mutagenesis of opioid receptors: exploring the "address" recognition locus” (J Med Chem, 2001).

Common to all, as to type: cell-based, HEK293
Assay [1] concerns the target Mu-type opioid receptor (Rattus norvegicus, UniProt P33535, K303E). Put plainly: Displacement of [3H]- diprenorphine from mu-K303E-receptor expressed in HEK 293 cells.
Assay [2] deals with Mu-type opioid receptor (Rattus norvegicus, UniProt P33535, W318A). Put plainly: Displacement of [3H]- diprenorphine from mu-W318A-receptor expressed in HEK 293 cells. For orientation: Loss of bound radioactivity is the signal in a displacement assay; it reports binding, not function.
Mu-type opioid receptor (Rattus norvegicus, UniProt P33535, W318A), sequence (P33535 whole entry W318A): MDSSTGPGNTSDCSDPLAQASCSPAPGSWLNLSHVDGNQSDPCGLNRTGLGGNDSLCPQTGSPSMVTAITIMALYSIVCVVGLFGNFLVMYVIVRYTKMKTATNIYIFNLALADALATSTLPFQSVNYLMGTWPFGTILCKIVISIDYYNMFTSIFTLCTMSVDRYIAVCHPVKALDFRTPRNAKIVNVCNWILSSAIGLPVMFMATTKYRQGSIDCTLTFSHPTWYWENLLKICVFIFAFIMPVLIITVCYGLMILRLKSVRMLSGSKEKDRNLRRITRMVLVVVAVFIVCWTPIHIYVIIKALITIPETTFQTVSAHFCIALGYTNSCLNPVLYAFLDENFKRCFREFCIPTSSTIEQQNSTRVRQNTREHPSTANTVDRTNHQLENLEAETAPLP
The target of assay [3] is Delta-type opioid receptor (Mus musculus, UniProt P32300). The assay can be described thus: Displacement of [3H]- diprenorphine from delta receptor expressed in HEK 293 cells. An outline of the steps: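 HEK-293 cells transiently transfected with wild-type or mutant receptor cDNA by calcium phosphate were harvested 60-72 h later and suspended in 25 mM HEPES, pH 7.4. […] Nonspecific binding was defined with 1 μM NTI. Bound ligand was filtered on PEI-soaked GF/B and counted.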
Delta-type opioid receptor (Mus musculus, UniProt P32300), sequence (P32300 whole entry): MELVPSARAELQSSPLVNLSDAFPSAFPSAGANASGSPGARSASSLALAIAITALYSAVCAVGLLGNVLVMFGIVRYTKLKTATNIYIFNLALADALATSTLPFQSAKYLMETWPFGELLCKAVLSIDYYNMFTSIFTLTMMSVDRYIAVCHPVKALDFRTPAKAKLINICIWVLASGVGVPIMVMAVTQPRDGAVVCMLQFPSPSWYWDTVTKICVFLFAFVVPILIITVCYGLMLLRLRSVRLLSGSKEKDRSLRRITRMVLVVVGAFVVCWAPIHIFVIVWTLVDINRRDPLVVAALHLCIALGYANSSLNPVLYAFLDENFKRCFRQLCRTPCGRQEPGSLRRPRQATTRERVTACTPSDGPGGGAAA

Assay [4] addresses Delta-type opioid receptor (Mus musculus, UniProt P32300, W284E). Put plainly: Displacement of [3H]- diprenorphine from delta-W284E-receptor expressed in HEK 293 cells. Put shortly:
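HEK-293 cells transiently transfected with wild-type or mutant receptor cDNA by calcium phosphate were harvested 60-72 h later and suspended in 25 mM HEPES, pH 7.4. Nonspecific binding was defined with 1 μM NTI. Bound ligand was filtered on PEI-soaked GF/B and counted.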

Assay [5] has as its target Kappa-type opioid receptor (Rattus norvegicus, UniProt P34975, E297A). The assay can be described thus: Displacement of [3H]diprenorphine from k-E297A-receptor expressed in HEK 293 cells.
The target of assay [6] is Kappa-type opioid receptor (Rattus norvegicus, UniProt P34975, Y312A). Put plainly: Displacement of [3H]diprenorphine from k-Y312A-receptor expressed in HEK 293 cells.
Kappa-type opioid receptor (Rattus norvegicus, UniProt P34975, Y312A), sequence (P34975 whole entry Y312A): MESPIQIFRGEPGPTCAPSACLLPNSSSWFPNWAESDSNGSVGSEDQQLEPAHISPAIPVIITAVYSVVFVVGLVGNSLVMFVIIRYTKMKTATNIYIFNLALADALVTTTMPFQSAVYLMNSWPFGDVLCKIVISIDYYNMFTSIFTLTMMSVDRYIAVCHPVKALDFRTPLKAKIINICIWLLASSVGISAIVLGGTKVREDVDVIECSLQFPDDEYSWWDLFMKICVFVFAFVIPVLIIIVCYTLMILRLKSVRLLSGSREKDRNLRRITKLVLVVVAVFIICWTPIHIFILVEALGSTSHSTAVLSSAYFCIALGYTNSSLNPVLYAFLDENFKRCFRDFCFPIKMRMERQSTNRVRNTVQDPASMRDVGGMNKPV
Assay [7] addresses Kappa-type opioid receptor (Rattus norvegicus, UniProt P34975). Put plainly: Displacement of [3H]diprenorphine from opioid receptor kappa 1 expressed in HEK 293 cells.
Assay [8] concerns the target Mu-type opioid receptor (Rattus norvegicus, UniProt P33535). Put plainly: Displacement of [3H]- diprenorphine from mu-receptor expressed in HEK 293 cells.

Kappa-type opioid receptor (Rattus norvegicus, UniProt P34975, E297A), sequence (P34975 whole entry E297A): as the sequence (P34975 whole entry Y312A) above, with E297A, A312Y counted along it
Delta-type opioid receptor (Mus musculus, UniProt P32300, W284E), sequence (P32300 whole entry W284E): as the sequence (P32300 whole entry) above, with W284E counted along it
Kappa-type opioid receptor (Rattus norvegicus, UniProt P34975), sequence (P34975 whole entry): as the sequence (P34975 whole entry Y312A) above, with A312Y counted along it
Mu-type opioid receptor (Rattus norvegicus, UniProt P33535, K303E), sequence (P33535 whole entry K303E): as the sequence (P33535 whole entry W318A) above, with K303E, A318W counted along it
Mu-type opioid receptor (Rattus norvegicus, UniProt P33535), sequence (P33535 whole entry): as the sequence (P33535 whole entry W318A) above, with A318W counted along it

A word on the Ki: it is a measure of affinity in units of concentration, obtained from inhibition or displacement. As to `N=C(N)Nc1ccc2[nH]c3c(c2c1)C[C@@]1(O)[C@H]2Cc4ccc(O)c5c4[C@@]1(CCN2CC1CC1)[C@H]3O5` [GUANIDINONALTRINDOLE], the Ki in assay [1] came out at 0.09 nM; in assay [2], 0.5 nM; in assay [3], 46.2 nM; in assay [4], 1.1 nM; in assay [5], 3.9 nM; in assay [6] it was 0.03 nM.
In the case of `Oc1ccc2c3c1O[C@H]1c4[nH]c5ccccc5c4C[C@@]4(O)[C@@H](C2)N(CC2CC2)CC[C@]314` [NALTRINDOLE], the Ki in assay [3] was found to be 0.19 nM; in assay [4] it was 1.82 nM; in assay [5], 42 nM; in assay [7], 25.5 nM; in assay [6], 1.23 nM.
As to `Oc1ccc2c3c1O[C@H]1c4[nH]c5c(c4C[C@@]4(O)[C@@H](C2)N(CC2CC2)CC[C@]314)C[C@@]1(O)[C@H]2Cc3ccc(O)c4c3[C@@]1(CCN2CC1CC1)[C@H]5O4` [NORBINALTORPHIMINE], the figures for the Ki in assay [7] and in assay [6] were 0.07 nM and 1.39 nM, respectively.
For the compound `CN1CC[C@]23c4c5ccc(O)c4O[C@H]2C(=O)C2(Cc4ccccc4C2)C[C@@]3(O)[C@H]1C5` [SPIROINDANYLOXYMORPHONE], the inhibitory constant (Ki) is 154 nM in assay [1]; 3.9 nM in assay [2]; 88.4 nM in assay [8]; 4.1 nM in assay [3]; 46.6 nM in assay [4]; 292 nM in assay [5]. Further, the inhibitory constant (Ki) in assay [7] was 488 nM; in assay [6] it was 55 nM.
